According to PMC10692386 (Acta Pharmaceutica Sinica. B, 2023):

Tests used:
HIV-1 mutant E138K = assay: Anti-HIV-1 efficacy against mutant E138K in MT-4 cells; format: cell-based; conditions: Human immunodeficiency virus 1, MT4, read-out: EC50 E138K
How it was run: (§1)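 MT-4 cells were infected with HIV-1 RT mutant strains. EC50 was the concentration giving 50% protection against viral cytopathicity, averaged from at least three independent experiments. Cytotoxicity in mock-infected cultures was read by MTT.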

HIV-1 mutant Y181C = assay: Anti-HIV-1 efficacy against mutant Y181C in MT-4 cells; format: cell-based; conditions: Human immunodeficiency virus 1, MT4, read-out: EC50 Y181C
How it was run: as §1

HIV-1 mutant L100I = assay: Anti-HIV-1 efficacy against mutant L100I in MT-4 cells; format: cell-based; conditions: Human immunodeficiency virus 1, MT4, read-out: EC50 L100I
How it was run: as §1

[1] = Cytotoxicity in mock-infected MT-4 cell cultures; format: cell-based; conditions: human, mock-infected MT-4 cells
WT HIV-1 RT = WT HIV-1 RT (Human immunodeficiency virus type 1 group M subtype B, UniProt P03366); assay: Inhibition of WT HIV-1 RT; format: biochemical
HIV-1 mutant Y188L = assay: Anti-HIV-1 efficacy against mutant Y188L in MT-4 cells; format: cell-based; conditions: Human immunodeficiency virus 1, MT4, read-out: EC50 Y188L
How it was run: as §1

WT HIV-1 = assay: Anti-HIV-1 activity in MT-4 cells infected with HIV-1; format: cell-based; conditions: for EC50: Human immunodeficiency virus 1, MT4; for SI: selectivity index, the ratio of CC50/EC50, WT HIV-1
HIV-1 mutant K103N = assay: Anti-HIV-1 efficacy against mutant K103N in MT-4 cells; format: cell-based; conditions: Human immunodeficiency virus 1, MT4, read-out: EC50 K103N
How it was run: as §1

[2] = test system: HIV-1 mutant K103N + Y181C; assay: Anti-HIV-1 efficacy against mutant K103N + Y181C in MT-4 cells; format: cell-based; conditions: Human immunodeficiency virus 1, MT4, read-out: EC50 K103N + Y181C
How it was run: as §1

Compound | EC50 (HIV-1 mutant E138K) [µM] | EC50 (HIV-1 mutant Y181C) [µM] | EC50 (HIV-1 mutant L100I) [µM] | CC50 [1] [µM] | IC50 (WT HIV-1 RT) [µM] | EC50 (HIV-1 mutant Y188L) [µM] | EC50 (WT HIV-1) [µM] | SI (WT HIV-1) | EC50 (HIV-1 mutant K103N) [µM] | EC50 [2] [µM]
Cn1c(Cn2ccc(C(F)(F)F)c(Oc3cncc(Cl)c3)c2=O)n[nH]c1=O [7a] | 0.61 ± 0.04 | 1.79 ± 0.58 | 0.93 ± 0.51 | > 311 | 1.14 ± 0.043 | 122 ± 62.1 | 0.55 ± 0.23 | >563 | 1.22 ± 0.56 | 18.3 ± 11.4
Cn1c(Cn2ccc(C(F)(F)F)c(Oc3cncc(Br)c3)c2=O)n[nH]c1=O [7e] | 0.62 ± 0.22 | 0.85 ± 0.15 | 0.68 ± 0.22 | > 280 | 0.74 ± 0.03 | 39 ± 5.33 | 0.49 ± 0.12 | >573 | 0.95 ± 0.27 | 12.3 ± 8.12
Cc1cncc(Oc2c(C(F)(F)F)ccn(Cc3n[nH]c(=O)n3C)c2=O)c1 [7h] | 0.77 ± 0.04 | 1.78 ± 0.1 | 0.55 ± 0.33 | > 328 | 1.03 ± 0.14 | 196 ± 12.1 | 0.53 ± 0.16 | >616 | 1.2 ± 0.18 | 16.1 ± 7.33
Cn1c(Cn2ccc(C(F)(F)F)c(Oc3cccnc3)c2=O)n[nH]c1=O [7s] | – | – | – | > 367 | – | – | 1.22 ± 0.24 | >278 | – | –
Cc1ncc(Oc2c(C(F)(F)F)ccn(Cc3n[nH]c(=O)n3C)c2=O)cn1 [7t] | – | – | – | > 250 | – | – | > 250 | >1 | – | –
Cn1c(Cn2ccc(C(F)(F)F)c(Oc3cncc4ccccc34)c2=O)n[nH]c1=O [7u] | 0.9 ± 0.29 | 1.56 ± 0.49 | 0.5 ± 0.22 | 277 ± 10.1 | 4.38 ± 0.35 | > 250 | 0.89 ± 0.23 | 309.52 | 3.01 ± 1.42 | 34 ± 13
Cn1c(Cn2ccc(C(F)(F)F)c(Oc3cccc4ncccc34)c2=O)n[nH]c1=O [7v] | – | – | – | 278 ± 18.6 | – | – | 4.48 ± 1.24 | 62.10 | – | –
